The source made the active and inactive calls. No cut-off for these calls is given here.
Assays:
[1] = Acute toxicity in ip dosed Royal Hart Wistar rat; format: organism-based; details: in vivo
Summary of the method: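 Paired male Royal Hart Wistar rats (136–160 g) were housed in wire cages and dosed ip. LD50 was read 2 hr after administration, using four rats per substance, and estimated by probit analysis.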

Mus musculus [2] = species on record: Mus musculus; experiment: Anticonvulsant activity in mouse assessed as protection against maximal electroshock-induced seizures; format: functional
Summary of the method: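 Maximal electroshock seizure test in mice, run by an earlier published method. Compounds were given ip at ten animals per dose, and ED50 is expressed in mg/kg ip.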

Mus musculus [3] = species on record: Mus musculus; experiment: Anticonvulsant activity in mouse assessed as protection against N-sulfamoylhexahydroazepine-induced convulsions; format: functional
Summary of the method: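 N-sulfamoylhexahydroazepine convulsion test in mice, run by an earlier published method. Compounds were given ip at ten animals per dose, and ED50 is expressed in mg/kg ip.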

Mus musculus [4] = experiment: Central nervous depressant activity in ip dosed mouse assessed as induction of ataxia; format: functional; details: Central nervous system
Summary of the method: (§1)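 Behavioral scoring in mice used a modified Irwin observational method. Compounds were given ip at ten animals per dose. Ataxia and loss of righting reflex were recorded, and ED50 values are in mg/kg ip.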

Mus musculus [5] = experiment: Central nervous depressant activity in ip dosed mouse assessed as loss of righting reflex; format: functional; details: Central nervous system; summary of the method: as §1
Mus musculus [6] = experiment: Reinduction of anesthesia-induced loss of righting in dosed mouse administered compound following recovery from hexobarbital anesthesia; format: functional
Summary of the method: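 Mice were anesthetized with hexobarbital (70 mg/kg iv). Compound was given ip immediately on recovery, and reinduction of loss of righting was timed from that point. The method was modified from earlier work, and RD50 is expressed in mg/kg ip.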

Mus musculus [7] = experiment: Anticonvulsant activity in mouse assessed as protection against N-sulfamoylhexahydroazepine-induced convulsions at 400 mg/kg, ip; format: functional, organism-based; design: dose 400 mg/kg
Mus musculus [8] = experiment: Anticonvulsant activity in mouse assessed as protection against maximal electroshock-induced seizures at 100 mg/kg, ip; format: functional, organism-based; design: dose 100 mg/kg
Mus musculus [9] = experiment: Anticonvulsant activity in mouse assessed as protection against N-sulfamoylhexahydroazepine-induced convulsions at 200 mg/kg, ip; format: functional, organism-based; design: dose 200 mg/kg
Mus musculus [10] = experiment: Anticonvulsant activity in mouse assessed as protection against maximal electroshock-induced seizures at 200 mg/kg, ip; format: functional, organism-based; design: dose 200 mg/kg

Cc1ccc(C(=O)CCC(=O)NCCCO)cc1
LD50 [1]: 750 mg/kg
ED50 (Mus musculus [2]): > 300 mg/kg
ED50 (Mus musculus [3]): > 300 mg/kg
ED50 (Mus musculus [4]): 300 mg/kg
ED50 (Mus musculus [5]): 700 mg/kg
RD50 (Mus musculus [6]): <300 mg/kg

CCC1(c2ccccc2)CCC(=O)NC1=O (stereo not drawn) [GLUTETHIMIDE]
LD50 [1]: 350 mg/kg
ED50 (Mus musculus [2]): 24.7 mg/kg
ED50 (Mus musculus [4]): 100 mg/kg
ED50 (Mus musculus [5]): 229 mg/kg
RD50 (Mus musculus [6]): 112.5 mg/kg
Activity (Mus musculus [7]): inactive

O=C(CCC(=O)c1ccc(F)cc1)NCCCO
LD50 [1]: > 800 mg/kg
ED50 (Mus musculus [2]): > 400 mg/kg
ED50 (Mus musculus [3]): > 400 mg/kg
ED50 (Mus musculus [4]): 300 mg/kg
ED50 (Mus musculus [5]): 500 mg/kg
RD50 (Mus musculus [6]): >400 mg/kg

O=C1CCC2(c3ccc(Cl)cc3)OCCCN12 (stereo not drawn)
LD50 [1]: 675 mg/kg
ED50 (Mus musculus [2]): 58 mg/kg
ED50 (Mus musculus [3]): 91.7 mg/kg
ED50 (Mus musculus [4]): 75 mg/kg
ED50 (Mus musculus [5]): 81.2 mg/kg
RD50 (Mus musculus [6]): >100 mg/kg

Cc1ccc(C(=O)CCC(=O)NCCCO)c(C)c1
LD50 [1]: 633 mg/kg
ED50 (Mus musculus [2]): > 150 mg/kg
ED50 (Mus musculus [3]): > 150 mg/kg
ED50 (Mus musculus [4]): 150 mg/kg
ED50 (Mus musculus [5]): 150 mg/kg
RD50 (Mus musculus [6]): <150 mg/kg

O=C(CCC(=O)c1cccs1)NCCCO
LD50 [1]: 475 mg/kg
ED50 (Mus musculus [2]): > 300 mg/kg
ED50 (Mus musculus [3]): > 300 mg/kg
ED50 (Mus musculus [4]): 300 mg/kg
ED50 (Mus musculus [5]): 300 mg/kg
RD50 (Mus musculus [6]): >300 mg/kg

Cc1ccc(C23CCC(=O)N2CCCO3)cc1 (stereo not drawn)
Activity (Mus musculus [8]): inactive
LD50 [1]: 675 mg/kg
ED50 (Mus musculus [4]): < 50 mg/kg
ED50 (Mus musculus [5]): 160 mg/kg
RD50 (Mus musculus [6]): >100 mg/kg
Activity (Mus musculus [9]): inactive

Cc1ccc(C23CCC(=O)N2CCCO3)c(C)c1 (stereo not drawn)
LD50 [1]: 600 mg/kg
ED50 (Mus musculus [2]): > 150 mg/kg
ED50 (Mus musculus [3]): < 150 mg/kg
ED50 (Mus musculus [4]): < 50 mg/kg
ED50 (Mus musculus [5]): 150 mg/kg
RD50 (Mus musculus [6]): <150 mg/kg

O=C1CCC2(c3cccs3)OCCCN12 (stereo not drawn)
LD50 [1]: 467 mg/kg
ED50 (Mus musculus [2]): 112 mg/kg
ED50 (Mus musculus [3]): > 75 mg/kg
ED50 (Mus musculus [4]): > 75 mg/kg
ED50 (Mus musculus [5]): > 75 mg/kg
RD50 (Mus musculus [6]): 46.5 mg/kg

O=C1CCCC2(c3ccccc3)OCCCN12 (stereo not drawn)
LD50 [1]: 500 mg/kg
ED50 (Mus musculus [2]): < 150 mg/kg
ED50 (Mus musculus [3]): 122 mg/kg
ED50 (Mus musculus [4]): < 50 mg/kg
ED50 (Mus musculus [5]): 150 mg/kg
RD50 (Mus musculus [6]): 75 mg/kg

O=C1CCC2(c3ccccc3)OCCCN12 (stereo not drawn)
LD50 [1]: 500 mg/kg
ED50 (Mus musculus [2]): 92 mg/kg
ED50 (Mus musculus [3]): 169 mg/kg
ED50 (Mus musculus [4]): 37.5 mg/kg
ED50 (Mus musculus [5]): 150 mg/kg
RD50 (Mus musculus [6]): 34 mg/kg

COc1ccc(C(=O)CCC(=O)NCCCO)cc1
LD50 [1]: 800 mg/kg
ED50 (Mus musculus [2]): > 600 mg/kg
ED50 (Mus musculus [3]): > 600 mg/kg
ED50 (Mus musculus [4]): 150 mg/kg
ED50 (Mus musculus [5]): 800 mg/kg
RD50 (Mus musculus [6]): <600 mg/kg

O=C1CCC2(c3ccc(F)cc3)OCCCN12 (stereo not drawn)
LD50 [1]: 600 mg/kg
ED50 (Mus musculus [2]): 68.7 mg/kg
ED50 (Mus musculus [3]): 50 mg/kg
ED50 (Mus musculus [4]): 75 mg/kg
ED50 (Mus musculus [5]): 100 mg/kg
RD50 (Mus musculus [6]): 66 mg/kg

O=C(CCC(=O)c1ccc(Cl)cc1)NCCCO
LD50 [1]: 633 mg/kg
ED50 (Mus musculus [2]): > 300 mg/kg
ED50 (Mus musculus [3]): > 300 mg/kg
ED50 (Mus musculus [4]): 300 mg/kg
ED50 (Mus musculus [5]): 325 mg/kg
RD50 (Mus musculus [6]): <300 mg/kg

O=C(CCC(=O)c1ccc(Cl)c(Cl)c1)NCCCO
LD50 [1]: 500 mg/kg
ED50 (Mus musculus [2]): 450 mg/kg
ED50 (Mus musculus [3]): > 600 mg/kg
ED50 (Mus musculus [4]): 300 mg/kg
ED50 (Mus musculus [5]): 500 mg/kg
RD50 (Mus musculus [6]): >300 mg/kg

O=C1CCCC2(c3ccccc3)OCCN12 (stereo not drawn)
ED50 (Mus musculus [2]): 158 mg/kg
ED50 (Mus musculus [3]): 150 mg/kg
ED50 (Mus musculus [4]): < 150 mg/kg
ED50 (Mus musculus [5]): > 150 mg/kg
RD50 (Mus musculus [6]): 69 mg/kg

CCC1(c2ccccc2)C(=O)N=C([O-])NC1=O.[Na+] (stereo not drawn) [PHENOBARBITAL SODIUM]
LD50 [1]: 225 mg/kg
ED50 (Mus musculus [2]): 15.4 mg/kg
ED50 (Mus musculus [3]): 8 mg/kg
ED50 (Mus musculus [4]): 62.5 mg/kg
ED50 (Mus musculus [5]): 83 mg/kg
RD50 (Mus musculus [6]): 65.6 mg/kg

O=C1CCC2(c3ccc(Cl)c(Cl)c3)OCCCN12 (stereo not drawn)
LD50 [1]: 550 mg/kg
ED50 (Mus musculus [2]): 112 mg/kg
ED50 (Mus musculus [3]): < 75 mg/kg
ED50 (Mus musculus [4]): < 150 mg/kg
ED50 (Mus musculus [5]): < 150 mg/kg
RD50 (Mus musculus [6]): >150 mg/kg

O=C1CCC2(c3ccccc3)OCCN12 (stereo not drawn)
Activity (Mus musculus [10]): inactive
LD50 [1]: 300 mg/kg
ED50 (Mus musculus [4]): < 50 mg/kg
ED50 (Mus musculus [5]): 150 mg/kg
RD50 (Mus musculus [6]): 37.5 mg/kg
Activity (Mus musculus [9]): inactive

COc1ccc(C23CCC(=O)N2CCCO3)cc1 (stereo not drawn)
ED50 (Mus musculus [2]): 93.8 mg/kg
ED50 (Mus musculus [3]): 138 mg/kg
ED50 (Mus musculus [4]): < 150 mg/kg
ED50 (Mus musculus [5]): < 150 mg/kg
RD50 (Mus musculus [6]): <150 mg/kg

From ChEMBL document CHEMBL3272038, “Synthesis and central nervous system depressant activity of some bicyclic amides” (J Med Chem, 1976)
